# Source: PubChem BioAssay (several laboratories)
# HSF-1 act = increases HSF-1 driven luciferase reporter signal; NIH3T3-HGL HSF-1 luciferase reporter, MG132, 8 h; 100% = twice DMSO control signal; activation, % at 9 µM; hit rate 1.7% among 300,000; AID 504408;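 active means mean replicate activation of at least 50% with a set share of replicates each reaching 50%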;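 further: 0% = median of the neutral control wells and 100% = twice that signal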
# T cruzi inh = blocks replication of Trypanosoma cruzi; T. cruzi beta-gal in NIH3T3, luminescence, 90 h; hit rate 1.4% among 300,000; inhibition, % (no concentration beside the values);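 active means mean inhibition across valid replicates above about 55%, limit read from the data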;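 further: signal also drops with host cell toxicity which is not excluded here; 0% = plate median of DMSO wells and 100% = zero luminescence signal; higher percent means less beta-gal luminescence so fewer parasites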
#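 compound dosing = single 50 nL compound addition per well in DMSO | material = NIH/3T3 host cells with β-galactosidase reporter T. cruzi | input = 5,000 host fibroblasts per well | timing = ≥90 h infection period, 3 h prior cell attachment | read-out basis = percent inhibition of parasite-derived β-gal signal | detection = GalScreen β-gal luminescence, detergent lysis, 60 min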
# L major viab = Leishmania major promastigote growth inhibition; Leishmania major promastigotes, resazurin fluorescence viability; inhibition, % at 10 µM; hit rate 9% among 200,000; in the data active means inhibition above about 50%;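 further: promastigotes grown with compound for 44 hours at 28 °C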
# HSF1 inhib = HSF1 inhibition; NIH3T3-HGL HSE-luciferase, MG132-induced, luminescence 8 h; hits give low values; activity change, negative = inhibition, % at 7.5 µM (by protocol); hit rate 0.77% among 300,000; AID 2098;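 active means more than half of replicate wells show activity change below -50%, luminescence cut by over half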;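 further: luciferase reports HSF-1 transcriptional activity via heat shock element; 0% = median of DMSO wells and -100% = zero luminescence signal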
# Hsp70 act = switches on Hsp70 transcription. HeLa Hsp70 promoter luciferase reporter, luminescence; scaled: vehicle 0, proteasome-inhibitor control 100%. hit rate 0.04% among 200,000. activation, % at 10 µM;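 active means activation above the mean across all tested compounds plus 3 SD, cutoff set per campaign, cut at about 5.5% in these data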;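 further: 100% = MG132 at 30 µM as the positive control and 0% = DMSO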
# * hit, by the source's call; ? = inconclusive; / = no result shown. Shown is part of a subset that was picked to be rich in hits.
SMILES,HSF-1 act,T cruzi inh,L major viab,HSF1 inhib,Hsp70 act
CN(C)/C=N/S(=O)(=O)c1cccn1-c1ncc(C(F)(F)F)cc1Cl,2,-7,1,-3,0
O=C(NCc1ccc(N2CCCC2=O)cc1)Nc1ccccc1,54*,-8,44,2,0
CN(C)CC(C)(C)CN=Cc1c(O)[nH]c2ccccc12,22,61*,/,7,/
COc1ccc(C(=O)Nc2cc(C(F)(F)F)ccc2-n2cnc3ccccc32)cc1,65*,-7,15,28,0
CC(=O)c1ccc(N2CCN(C(=O)Nc3ccc(C(C)C)cc3)CC2)cc1,1,-1,65*,-1,0
CCN(CC)S(=O)(=O)c1ccc2[nH]c(=O)cc(C(=O)Nc3cccc(C(C)=O)c3)c2c1,3,0,-3,7,0
COc1ccccc1Nc1ccc([N+](=O)[O-])cc1N,8,26,44,-9,0
CN=C1SC(CC(=O)Nc2c(C)cccc2C)C(=O)N1/N=C/c1cccs1 (stereo not given),2,2,55*,-2,0
Cc1ccc(-c2cc(C(F)F)n3ncc(C(=O)NN4CCCCC4)c3n2)cc1,1,23,4,-3,0
COc1ccc(N2CCN(C(=O)CCc3c[nH]c4ccccc34)CC2)cc1,12,1,-6,13,0
Clc1ccc(CN2CCC(c3ccccc3)CC2)cc1,-2,28,/,-11,/
CC1Cc2ccccc2N1C(=O)CSc1ncc(-c2ccc(F)cc2)n1C (stereo not given),67*,-7,-2,49,0
CC1Cc2cc(S(=O)(=O)N3CCCC(C(=O)N4CCCCC4)C3)ccc2N1C(=O)C1CC1 (stereo not given),0,-8,/,2,/
COc1ccc(NC(=O)c2ccc(NC3=NC4CS(=O)(=O)CC4S3)cc2)cc1 (stereo not given),-13,-1,/,-6,/
Fc1ccc(C2N(c3ccccc3)C(=S)N3CCCN23)cc1 (stereo not given),-7,-1,/,-8,/
COc1ccc(N=C2SC(CC(=O)Nc3ccccc3)C(=O)N2CCc2ccccn2)cc1 (stereo not given),-15,-8,60*,-7,0
NC(=O)C1CC12c1ccccc1-c1ccccc12 (stereo not given),-1,4,/,8,/
CN(C)c1ccc(N=Nc2nc3ccccc3n2C)cc1,-86,41,/,-83*,/
O=C1C=C(Nc2ccccc2C(=O)O)c2ccccc2C1=O,93*,6,/,64,/
COc1ccc(CN2CNc3c(c(=O)n(C)c(=O)n3C)C2)cc1,9,1,-7,2,0
Cc1cc(C)c(S(=O)(=O)c2ccccc2C)c(OCC(C)(C)C)n1,-9,19,96*,-3,0
CCn1c(SCc2nc3ccccc3s2)nc2cc(S(=O)(=O)N3CCOCC3)ccc21,69*,26,/,41,/
CN1CCN(Cc2cccc(Oc3ccc(Cl)cc3)c2)CC1,/,75*,100*,/,0
CCCCCCCNC(=O)c1ccc(N2CCC3(CC2)OCCO3)c([N+](=O)[O-])c1,3,24,94*,7,0
O=C(CNc1ccc2ccccc2c1)N/N=C/c1ccc(C(=O)O)cc1,?,-7,-9,13,0
SMILES,HSF-1 act,T cruzi inh,L major viab,HSF1 inhib,Hsp70 act
Cc1ccc(N(CC(=O)NCCSCc2ccco2)S(C)(=O)=O)cc1,-62,1,-2,-54*,0
Cc1ccc(CC(NC(=O)c2ccccc2)C(=O)NC(C)C(=O)O)cc1 (stereo not given),-20,0,84*,-6,0
CCCCNCCOCCOc1ccc(C)cc1[N+](=O)[O-],-2,20,91*,-8,0
Cc1ccc(NC2CCCN(C(=O)c3ccoc3C)C2)cc1C (stereo not given),-12,6,/,1,/
COc1ccc(N2CC(NS(=O)(=O)c3cccs3)CC2=O)cc1OC (stereo not given),-1,-10,/,0,/
O=[N+]([O-])c1ccccc1N/N=C/c1c[nH]c2ccccc12,150*,-7,1,98,0
Cc1ccc(NS(=O)(=O)c2ccc(Br)s2)cc1S(=O)(=O)N1CCOCC1,11,17,-7,-2,0
Cc1nn(C(C)C)c(C)c1CN1CCCC(CCC(=O)NCc2ccccc2F)C1 (stereo not given),5,58*,9,-7,0
O=C(c1cccnc1)c1ncc(C(F)(F)F)cc1Cl,18,-10,/,5,/
CC1CCc2nc(/C(C#N)=C/c3cccnc3)sc2C1 (stereo not given),126*,16,34,102,0
COC(=O)NC(NC(=S)Nc1ccc([N+](=O)[O-])cc1)C(Cl)(Cl)Cl (stereo not given),-13,37,99*,-12,0
CC(C)CC(=O)/C=C/n1c(=S)oc2ccccc21,42,-3,9,40,1
Cc1cc(C(F)(F)F)nn1CC(=O)NCc1cccs1,-4,-20,-6,-12,0
CN1C(=O)C2(c3ccccc31)N(C)CC(c1ccccc1)C21SC(=S)N(Cc2ccco2)C1=O (stereo not given),6,30,99*,1,0
Cc1ccc(N2CCN(C(=S)Nc3ccccc3C)CC2)cc1,-5,4,/,-1,/
CC1CCc2c(sc3nc(CN4CCOCC4)nc(NS(=O)(=O)c4cccc([N+](=O)[O-])c4)c23)C1 (stereo not given),-1,9,1,3,0
Cc1ccccc1NC(=O)c1ccc(NC(=O)C2CC(=O)OC23CCCCC3)cc1 (stereo not given),25,-11,-6,5,0
Cc1ccc(OCCn2c(C3CC(=O)N(Cc4ccccc4)C3)nc3ccccc32)cc1 (stereo not given),2,5,92*,7,0
O=C(/C=C1\NC2(CCCC2)Cc2ccccc21)C(=O)N/N=C/c1ccc(O)c(O)c1,5,3,62*,8,0
COc1ccc(Nc2nnc(SCC(=O)c3cc(C)n(CC4CCCO4)c3C)s2)cc1 (stereo not given),/,/,50*,/,0
COc1cccc(/C=N/NC(=O)CSc2ccccc2C)c1O,16,-3,98*,7,0
CCOC(=O)CC(NC(=O)C(CC)c1ccccc1)c1ccccc1Cl (stereo not given),/,12,95*,/,0
Cc1ccccc1OCCOc1ccccc1C=C(C#N)C#N,/,/,78*,/,0
CCOCCCn1c(SCC(=O)NCc2ccco2)nc2c(sc3ccccc32)c1=O,12,13,5,2,0
